From ChEMBL document CHEMBL1138415, “Analogues of the dopamine D2 receptor antagonist L741,626: Binding, function, and SAR” (Bioorg Med Chem Lett, 2007)

Experiments:
D(3) dopamine receptor [1] = molecular target: T1, D(3) dopamine receptor (Homo sapiens, UniProt P35462); experiment: Displacement of [125I]IABN from human dopamine D3 receptor expressed in HEK293 cells; assay type: cell-based
Homo sapiens [2] = species: Homo sapiens; experiment: Selectivity for human dopamine D2L receptor over human dopamine D4 receptor
Homo sapiens [3] = species: Homo sapiens; experiment: Selectivity for human dopamine D2L receptor over human dopamine D3 receptor
D(2) dopamine receptor [4] = molecular target: T2, D(2) dopamine receptor (Homo sapiens, UniProt P14416); experiment: Displacement of [125I]IABN from human dopamine D2L receptor expressed in HEK293 cells; assay type: cell-based
D(4) dopamine receptor = molecular target: T3, D(4) dopamine receptor (Homo sapiens, UniProt P21917); experiment: Displacement of [125I]IABN from human dopamine D4 receptor expressed in HEK293 cells; assay type: cell-based
T3 sequence (P21917 whole entry): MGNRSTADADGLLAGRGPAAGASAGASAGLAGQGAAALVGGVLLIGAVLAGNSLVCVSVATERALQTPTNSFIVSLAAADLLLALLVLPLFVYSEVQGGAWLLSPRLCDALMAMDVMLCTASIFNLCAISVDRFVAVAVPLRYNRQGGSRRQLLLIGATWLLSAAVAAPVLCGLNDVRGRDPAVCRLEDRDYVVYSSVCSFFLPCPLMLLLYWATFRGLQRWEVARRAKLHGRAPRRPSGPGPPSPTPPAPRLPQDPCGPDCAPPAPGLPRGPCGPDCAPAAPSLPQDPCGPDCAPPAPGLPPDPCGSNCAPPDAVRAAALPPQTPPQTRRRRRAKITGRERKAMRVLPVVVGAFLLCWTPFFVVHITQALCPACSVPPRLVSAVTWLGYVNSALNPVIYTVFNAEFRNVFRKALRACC
Outline: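 Competition binding on HEK 293 cells transfected with human D2L or D4 dopamine receptors; radioligand [125I]IABN displaced by test ligand; Ki values derived.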

D(3) dopamine receptor [5] = molecular target: T1, D(3) dopamine receptor; experiment: Antagonist activity at human dopamine D3 receptor expressed in CHO cells assessed as inhibition of quinpirole stimulated mitogenesis; assay type: functional, cell-based
D(2) dopamine receptor [6] = molecular target: T2, D(2) dopamine receptor; experiment: Antagonist activity at human dopamine D2 receptor expressed in CHO cells assessed as inhibition of quinpirole stimulated mitogenesis; assay type: functional, cell-based
Outline: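 Functional mitogenesis assay in CHO cells transfected with human D2 receptor; antagonism measured as inhibition of quinpirole-stimulated mitogenesis (agonism tested as stimulation); EC50 reported; run via NIDA CTDP contract protocol.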

T2 sequence (P14416 whole entry): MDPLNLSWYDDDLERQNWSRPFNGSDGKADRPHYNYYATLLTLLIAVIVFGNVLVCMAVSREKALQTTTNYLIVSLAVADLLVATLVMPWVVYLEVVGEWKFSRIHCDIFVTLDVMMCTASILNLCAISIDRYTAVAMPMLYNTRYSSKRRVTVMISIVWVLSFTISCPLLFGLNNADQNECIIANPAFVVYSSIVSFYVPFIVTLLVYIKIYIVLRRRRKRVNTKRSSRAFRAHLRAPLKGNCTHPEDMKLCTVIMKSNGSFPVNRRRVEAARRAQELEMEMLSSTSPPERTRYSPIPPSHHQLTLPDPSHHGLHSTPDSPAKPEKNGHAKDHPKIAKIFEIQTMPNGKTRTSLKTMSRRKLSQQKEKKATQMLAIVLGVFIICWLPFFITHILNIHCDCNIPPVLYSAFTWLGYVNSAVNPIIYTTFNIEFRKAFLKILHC
T1 sequence (P35462 whole entry): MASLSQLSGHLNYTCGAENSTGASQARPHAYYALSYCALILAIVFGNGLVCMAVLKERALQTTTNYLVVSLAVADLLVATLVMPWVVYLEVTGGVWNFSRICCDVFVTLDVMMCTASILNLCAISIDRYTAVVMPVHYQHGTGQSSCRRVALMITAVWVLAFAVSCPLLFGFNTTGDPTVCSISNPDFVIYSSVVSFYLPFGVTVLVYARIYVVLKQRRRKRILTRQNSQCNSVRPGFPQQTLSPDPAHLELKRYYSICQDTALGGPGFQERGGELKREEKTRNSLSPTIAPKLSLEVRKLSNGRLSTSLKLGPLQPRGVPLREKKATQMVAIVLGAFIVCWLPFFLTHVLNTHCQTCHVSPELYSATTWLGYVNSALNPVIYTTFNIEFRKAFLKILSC

Compound	Ki (D(3) dopamine receptor [1]) [nM]	Ratio Ki (Homo sapiens [2])	Ratio Ki (Homo sapiens [3])	Ki (D(2) dopamine receptor [4]) [nM]	Ki (D(4) dopamine receptor) [nM]	EC50 (D(3) dopamine receptor [5]) [nM]	EC50 (D(2) dopamine receptor [6]) [nM]
C=CCOC1(c2ccc(Cl)cc2)CCN(Cc2c[nH]c3ccccc23)CC1	718	7	4	165	1190		
OCC1(c2ccc(Cl)cc2)CCN(Cc2c[nH]c3ccccc23)CC1	106	1	0.04	2370	1940		
OC1(c2ccc(Cl)c(Cl)c2)CCN(Cc2n[nH]c3ccccc23)CC1	156	2	0.4	438	677		
OC1(c2ccc(-c3ccccc3)cc2)CCN(Cc2c[nH]c3ccccc23)CC1	467	1	5	98.4	129		
CSc1ccc(C2(O)CCN(Cc3coc4ccccc34)CC2)cc1	139	3	3	54	153		
COc1ccc(C2(O)CCN(Cc3c[nH]c4ccccc34)CC2)cc1	2130	4	12	177	679		
OC1(c2ccc(Cl)cc2)CCN(Cc2c[nH]c3ccccc23)CC1	163				1520	90.4	
CSc1ccc(C2(O)CCN(Cc3c[nH]c4ccccc34)CC2)cc1	638	13	27	23.9	319		
Cc1[nH]c2ccccc2c1CN1CCC(O)(c2ccc(Cl)cc2)CC1	44.1	194	3	15.4	2990	20.2	2.13
OC1(c2ccc(Cl)cc2)CCN(Cc2cc3ccccc3[nH]2)CC1				> 10000	> 20000		
CC(=O)NCC1(c2ccc(Cl)cc2)CCN(Cc2c[nH]c3ccccc23)CC1	12500	2	6	2000	4450		
OC1(c2ccc(Cl)cc2)CCCN(Cc2c[nH]c3ccccc23)C1 (centres undefined)	4270	1	1	4270	2440		
OC1(c2cccc(Cl)c2)CCN(Cc2c[nH]c3ccccc23)CC1	450	27	3	129	3540		83.4
OC1(Cc2ccc(Cl)cc2)CCN(Cc2c[nH]c3ccccc23)CC1	5480	1	2	2890	3930		
OC1(c2cccc(C(F)(F)F)c2)CCN(Cc2c[nH]c3ccccc23)CC1	570	35	5	106	3750		69.1
OC1(c2ccc(F)cc2)CCN(Cc2c[nH]c3ccccc23)CC1	490	48	4	127	6090		
OC1(c2ccc(Cl)cc2)CCN(Cc2coc3ccccc23)CC1	53	19	3	21	404		
OC1(c2ccc(Cl)cc2)CCN(Cc2n[nH]c3ccccc23)CC1	440	4	1	548	2150		
NCC1(c2ccc(Cl)cc2)CCN(Cc2c[nH]c3ccccc23)CC1	> 5000			> 10000	> 20000		

Compound	Ki (D(3) dopamine receptor [1]) [nM]	Ratio Ki (Homo sapiens [2])	Ratio Ki (Homo sapiens [3])	Ki (D(2) dopamine receptor [4]) [nM]	Ki (D(4) dopamine receptor) [nM]	EC50 (D(3) dopamine receptor [5]) [nM]	EC50 (D(2) dopamine receptor [6]) [nM]
OC1(c2cccc(Cl)c2Cl)CCN(Cc2c[nH]c3ccccc23)CC1	273	59	10	26.1	1550	232	34.3
CCCCCCn1cc(CN2CCC(O)(c3ccc(Cl)cc3)CC2)c2ccccc21	488	47	3	188	8890	661	166
Cn1cc(CN2CCC(O)(c3ccc(Cl)cc3)CC2)c2ccccc21	238	174	8	29.6	5140	98.6	20
FC1(c2ccc(Cl)cc2)CCN(Cc2c[nH]c3ccccc23)CC1	211	3	2	120	365		
N#CC1(c2ccc(Cl)cc2)CCN(Cc2c[nH]c3ccccc23)CC1	684	11	3	199	2270		225
CCOC(=O)C1(c2ccc(Cl)cc2)CCN(Cc2c[nH]c3ccccc23)CC1	724	60	12	58.8	3520		
CCCCCCOc1ccc(C2(O)CCN(Cc3c[nH]c4ccccc34)CC2)cc1	1950	9	12	159	1490		216
CC1(c2ccc(Cl)cc2)CCN(Cc2c[nH]c3ccccc23)CC1	2100	3	2	992	2750	347	314
OC1(c2ccccc2Cl)CCN(Cc2c[nH]c3ccccc23)CC1	1860	7	5	382	2820		586
Oc1ccc(C2(O)CCN(Cc3c[nH]c4ccccc34)CC2)cc1	16800	0.3	3	5360	1360		
COc1ccc2[nH]cc(CN3CCC(O)(c4ccc(SC)cc4)CC3)c2c1	580	103	105	5.5	567		
OC1(c2ccc(Cl)c(Cl)c2)CCN(Cc2coc3ccccc23)CC1	28	8	1	21	167		
OC1(c2ccc(Cl)c(Cl)c2)CCN(Cc2c[nH]c3ccccc23)CC1	111	159	16	6.9	1100	41.5	15.3
CC(=O)NC1(c2ccc(Cl)cc2)CCN(Cc2c[nH]c3ccccc23)CC1	193	4	2	83.1	348		24.8
COC1(c2ccc(Cl)cc2)CCN(Cc2c[nH]c3ccccc23)CC1	262		4	68.1	34.1	248	34.7
NC1(c2ccc(Cl)cc2)CCN(Cc2c[nH]c3ccccc23)CC1	382	12	2	184	2290		
OC1(c2ccc(Cl)cc2)CCCN(Cc2c[nH]c3ccccc23)CC1 (centres undefined)	2100	19	10	201	3870		260
COC(=O)C1(c2ccc(Cl)cc2)CCN(Cc2c[nH]c3ccccc23)CC1	544	66	9	60	3930		76.7
